Only some compounds are listed: those with a hit (about 2.6% of all), similar ones and a draw of the others.
ARFGAP1 inh: inhibitors of rat ARFGAP1 GAP activity, primary screen, biochemical, fluorescence polarization, GDP tracer; AID 651572, 2012; actives 0.26% (n = 360,000); Arfgap1-stimulated ARF1 GTP hydrolysis, GDP FP detection; inhibition, % at 16.5 µM;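 active means inhibition above a per-plate limit, mean inhibition of low control wells plus 3 SD, cut at about 25% in these data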;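 further: 0% = DMSO wells with enzyme and 100% = wells lacking Arfgap1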
Target sequence (Q62848 1-136 limits assumed): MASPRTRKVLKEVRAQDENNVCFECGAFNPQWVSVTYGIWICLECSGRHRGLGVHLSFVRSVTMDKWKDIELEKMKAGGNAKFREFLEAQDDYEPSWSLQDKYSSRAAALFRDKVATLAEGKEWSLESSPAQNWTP
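Assay system: Rat Arfgap1 GAP domain (His6, aa 1-136), purified enzyme | Buffer or medium: HEPES 25 mM pH 7.5, NaCl 150 mM, MgCl2, DTT | Schedule: GTP hydrolysis reaction 2 h at 25 °C | Signal: FP of antibody-bound GDP Alexa 633 tracer, ex 620/em 688 nm | Measure: Percent inhibition of Arfgap1-stimulated GTP hydrolysis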
SMARCA2 activ: SMARCA2 (BRM) function activators, primary screen, cell-based, luminescence, high throughput | MG213 cells, MMTV-luciferase reporter, dexamethasone, overnight | activation, % at 9.1 µM | actives 1% (n = 370,000) | AID 652017, 2013; in the data active means activation above about 7.8%;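 further: 0% = vehicle wells and 100% = reference activator wells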
ASAP1 inh: inhibitors of human ASAP1 ArfGAP activity, primary screen, biochemical, fluorescence polarization | inhibition, % at 16.5 µM | actives 0.19% (n = 360,000) | ASAP1-stimulated ARF1 GTP hydrolysis, GDP FP detection | Arf-GAP with SH3 domain, ANK repeat and PH domain-containing protein 1 (Homo sapiens), …; in the data active means inhibition above about 25%;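 further: 0% = vehicle with enzyme and substrate and 100% = no enzyme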
esBAF inh: Bmi1 luciferase reporter increase in mESCs, primary screen, esBAF inhibitor project, mouse ES cells, Bmi1 luciferase knock-in, single point; 24 h; 100% = twice the neutral-well signal; reporter increase, % at 12.5 µM; actives 2% (n = 350,000); AID 602393, 2012; in the data active means activation above about 40%;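 further: 0% = median of the plate's neutral control wells and 100% = double that signal; a rise in the Bmi1 reporter signal indicates esBAF inhibition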
SMARCA2 conf: SMARCA2 (BRM) function activators, confirmation, cell-based, luminescence, triplicate | shares compounds with SMARCA2 activ | MG213 cells, MMTV-luciferase with dexamethasone, overnight; MG213 cells expressing E1A, Rb sequestered; DMSO wells 0%, reference activator 100% | activation, % at 9.1 µM | actives 30% (n = 3,500) | AID 652260, 2013;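 active means activation above its plate's cutoff, the mean activation of tested wells plus 3 SD, cut at about 7.9% in these data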
GAL4-VP16 Luc: GAL4-VP16 luciferase reporter activation, counter-screen for SMARCA2 (BRM) activator project, cell-based, pG5luc, luminescence, high throughput; HEK293 GAL4-VP16 pG5luc reporter; scaled: DMSO wells 0%, SAHA wells 100%; AID 686939, 2013; activation, % at 9.1 µM; shares compounds with SMARCA2 activ; actives 41% (n = 3,500);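 active means activation above the solvent-only control well mean plus 3 SD, averaged across control plates, cut at about 5.2% in these data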
Active calls of the source: *.

What do the screens show for `CCOC(=O)CCSc1nc(C)c2cc(OC)ccc2n1`?
ARFGAP1 inh: 4; SMARCA2 activ: 10*; ASAP1 inh: -8; esBAF inh: 10; SMARCA2 conf: 9.0*; GAL4-VP16 Luc: 11*

How did O=S(=O)(Cc1ccccc1Cl)CC(O)COc1ccccc1Cl (stereo not drawn) do in these assays?
ARFGAP1 inh: 4; SMARCA2 activ: 8.4*; ASAP1 inh: -2; esBAF inh: 16; SMARCA2 conf: -4; GAL4-VP16 Luc: 2

Results for Cc1noc(C)c1NC(=O)N[C@H]1CC[C@@H](CCNC(=O)C2CCCC2)O[C@H]1CO ?
esBAF inh: -1

What do the screens show for `N#Cc1c(NC(=O)C2CC2)sc2c1CCCCC2`?
ARFGAP1 inh: 5; SMARCA2 activ: 8.9*; ASAP1 inh: 8; SMARCA2 conf: 7; GAL4-VP16 Luc: 7.4*

Results for O=C(C=Cc1ccccc1)CC(c1ccccc1)N1CCOCC1 (stereo not drawn) ?
ARFGAP1 inh: 1; SMARCA2 activ: 8.8*; ASAP1 inh: 4; SMARCA2 conf: 7; GAL4-VP16 Luc: 3

Results for Cc1ccnc(NC(c2ccsc2)c2ccc3ccc(C)nc3c2O)c1 (stereo not drawn) ?
ARFGAP1 inh: 9; SMARCA2 activ: 7; ASAP1 inh: 4; esBAF inh: -37

What do the screens show for `O=C(Nc1nc2ccccc2n1CCN1CCOCC1)c1ccc(Cl)cc1`?
ARFGAP1 inh: 0; SMARCA2 activ: 8.0*; ASAP1 inh: -7; esBAF inh: 18; SMARCA2 conf: -3; GAL4-VP16 Luc: 2

What do the screens show for `N#Cc1ccc(NCC(=O)Nc2ccc3c(c2)OCCO3)cc1`?
ARFGAP1 inh: 1; SMARCA2 activ: -4; ASAP1 inh: -6; esBAF inh: 1

What do the screens show for `CC(=O)Nc1ccc2nc(-c3ccc(Br)o3)[nH]c2c1`?
ARFGAP1 inh: 2; SMARCA2 activ: 1; ASAP1 inh: -2

Results for Cc1c(C(=S)Nc2ccccc2)cnn1-c1ccccc1 ?
ARFGAP1 inh: -9; SMARCA2 activ: 3; ASAP1 inh: 6

Results for N/C(Cc1cccs1)=N\OC(=O)COc1ccccc1 ?
ARFGAP1 inh: 7; SMARCA2 activ: 4; ASAP1 inh: -2; esBAF inh: 17

Results for C[C@H]1CN([C@@H](C)CO)S(=O)(=O)c2ccc(C3=CCCC3)cc2O[C@@H]1CN(C)Cc1cccc(C(=O)O)c1 ?
esBAF inh: 0

How did COc1ccc(Cc2c(-c3ccc(F)cc3)nc3ccc(C)cn23)c(C)c1 do in these assays?
ARFGAP1 inh: 9; SMARCA2 activ: 9.6*; ASAP1 inh: -13; SMARCA2 conf: 2; GAL4-VP16 Luc: 6.4*

How did Nc1nc2ccccc2cc1-c1cccs1 do in these assays?
ARFGAP1 inh: 5; SMARCA2 activ: 4; ASAP1 inh: 0; esBAF inh: inconclusive

What do the screens show for `C#CCOc1ccc(/C=C2/C(=O)N(c3cccc(C(=O)O)c3)N=C2C)cc1OC`?
ARFGAP1 inh: 14; SMARCA2 activ: 0; ASAP1 inh: 3; esBAF inh: -9

What do the screens show for `CC(=O)c1ccc(N2CCN(C(=S)NCCCN(C)C)CC2)cc1`?
ARFGAP1 inh: -8; SMARCA2 activ: 8.2*; ASAP1 inh: 2; SMARCA2 conf: 0; GAL4-VP16 Luc: 3

Results for COc1cccc(S(=O)(=O)Nc2ccc3c(c2)OC[C@@H](C)N(C(=O)Cc2cccnc2)C[C@H](C)[C@@H](OC)CN(C)C3=O)c1 ?
esBAF inh: 3

What do the screens show for `O=C(CCSCc1ccccc1)Nc1ccc2c(c1)OCCO2`?
ARFGAP1 inh: -1; SMARCA2 activ: 1; ASAP1 inh: -4

From PubChem BioAssay
